Reference: ChEMBL document CHEMBL2375313, “Synthesis, in vitro antitumor evaluation and DNA-binding study of novel tetrahydroquinolines and some derived tricyclic and tetracyclic ring systems” (Eur J Med Chem, 2013)

Key:
Type in all cases: functional
HOP-92 = test: Cytotoxicity against human HOP92 cells assessed as growth inhibition at 10 uM after 48 hrs by sulphorhodamine B assay; conditions: HOP-92, 48 h, read-out: GI
Procedure, shortened: (§1)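 NCI-60 one-dose screen per the NCI Drug Evaluation Branch protocol. Cells given a single 10 µM concentration with 48 h continuous exposure. Growth estimated by sulphorhodamine B protein assay. Result expressed as percentage growth inhibition relative to untreated growth.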

NCI-H23 = test: Cytotoxicity against human NCI-H23 cells assessed as growth inhibition at 10 uM after 48 hrs by sulphorhodamine B assay; conditions: NCI-H23, 48 h, read-out: GI; procedure, shortened: as §1
[1] = Cytotoxicity against human EKVX cells assessed as growth inhibition at 10 uM after 48 hrs by sulphorhodamine B assay; conditions: read-out: GI; procedure, shortened: as §1
A549 = test: Cytotoxicity against human A549 cells assessed as growth inhibition at 10 uM after 48 hrs by sulphorhodamine B assay; conditions: A549, 48 h, read-out: GI; procedure, shortened: as §1
NCI/ADR-RES = test: Cytotoxicity against human NCI/ADR-RES cells assessed as growth inhibition at 10 uM after 48 hrs by sulphorhodamine B assay; conditions: read-out: GI; procedure, shortened: as §1
SNB-75 = test: Cytotoxicity against human SNB75 cells assessed as growth inhibition at 10 uM after 48 hrs by sulphorhodamine B assay; conditions: SNB-75, 48 h, read-out: GI; procedure, shortened: as §1
U-251 = test: Cytotoxicity against human U251 cells assessed as growth inhibition at 10 uM after 48 hrs by sulphorhodamine B assay; conditions: U-251, 48 h, read-out: GI; procedure, shortened: as §1
SNB-19 = test: Cytotoxicity against human SNB19 cells assessed as growth inhibition at 10 uM after 48 hrs by sulphorhodamine B assay; conditions: SNB-19, 48 h, read-out: GI; procedure, shortened: as §1
SF-295 = test: Cytotoxicity against human SF295 cells assessed as growth inhibition at 10 uM after 48 hrs by sulphorhodamine B assay; conditions: SF-295, 48 h, read-out: GI; procedure, shortened: as §1
DU-145 = test: Cytotoxicity against human DU145 cells assessed as growth inhibition at 10 uM after 48 hrs by sulphorhodamine B assay; conditions: DU-145, 48 h, read-out: GI; procedure, shortened: as §1
SF-268 = test: Cytotoxicity against human SF268 cells assessed as growth inhibition at 10 uM after 48 hrs by sulphorhodamine B assay; conditions: SF-268, 48 h, read-out: GI; procedure, shortened: as §1
PC-3 = test: Cytotoxicity against human PC3 cells assessed as growth inhibition at 10 uM after 48 hrs by sulphorhodamine B assay; conditions: PC-3, 48 h, read-out: GI; procedure, shortened: as §1
UACC-62 = test: Cytotoxicity against human UACC62 cells assessed as growth inhibition at 10 uM after 48 hrs by sulphorhodamine B assay; conditions: UACC-62, 48 h, read-out: GI; procedure, shortened: as §1
SK-MEL-2 = test: Cytotoxicity against human SK-MEL-2 cells assessed as growth inhibition at 10 uM after 48 hrs by sulphorhodamine B assay; conditions: SK-MEL-2, 48 h, read-out: GI; procedure, shortened: as §1
SK-MEL-5 = test: Cytotoxicity against human SK-MEL-5 cells assessed as growth inhibition at 10 uM after 48 hrs by sulphorhodamine B assay; conditions: SK-MEL-5, 48 h, read-out: GI; procedure, shortened: as §1
M14 = test: Cytotoxicity against human M14 cells assessed as growth inhibition at 10 uM after 48 hrs by sulphorhodamine B assay; conditions: M14, 48 h, read-out: GI; procedure, shortened: as §1
LOX IMVI = test: Cytotoxicity against human LOXIMVI cells assessed as growth inhibition at 10 uM after 48 hrs by sulphorhodamine B assay; conditions: read-out: GI; procedure, shortened: as §1
UO-31 = test: Cytotoxicity against human UO31 cells assessed as growth inhibition at 10 uM after 48 hrs by sulphorhodamine B assay; conditions: UO-31, 48 h, read-out: GI; procedure, shortened: as §1
CAKI-1 = test: Cytotoxicity against human Caki1 cells assessed as growth inhibition at 10 uM after 48 hrs by sulphorhodamine B assay; conditions: CAKI-1, 48 h, read-out: GI; procedure, shortened: as §1
RXF 393 = test: Cytotoxicity against human RXF393 cells assessed as growth inhibition at 10 uM after 48 hrs by sulphorhodamine B assay; conditions: RXF 393, 48 h, read-out: GI; procedure, shortened: as §1
ACHN = test: Cytotoxicity against human ACHN cells assessed as growth inhibition at 10 uM after 48 hrs by sulphorhodamine B assay; conditions: read-out: GI; procedure, shortened: as §1
SR = test: Cytotoxicity against human SR cells assessed as growth inhibition at 10 uM after 48 hrs by sulphorhodamine B assay; conditions: read-out: GI; procedure, shortened: as §1
A498 = test: Cytotoxicity against human A498 cells assessed as growth inhibition at 10 uM after 48 hrs by sulphorhodamine B assay; conditions: A498, 48 h, read-out: GI; procedure, shortened: as §1
RPMI-8226 = test: Cytotoxicity against human RPMI8226 cells assessed as growth inhibition at 10 uM after 48 hrs by sulphorhodamine B assay; conditions: RPMI-8226, 48 h, read-out: GI; procedure, shortened: as §1
MOLT-4 = test: Cytotoxicity against human MOLT4 cells assessed as growth inhibition at 10 uM after 48 hrs by sulphorhodamine B assay; conditions: MOLT-4, 48 h, read-out: GI; procedure, shortened: as §1
K562 = test: Cytotoxicity against human K562 cells assessed as growth inhibition at 10 uM after 48 hrs by sulphorhodamine B assay; conditions: K562, 48 h, read-out: GI; procedure, shortened: as §1
HL-60(TB) = test: Cytotoxicity against human HL-60(TB) cells assessed as growth inhibition at 10 uM after 48 hrs by sulphorhodamine B assay; conditions: HL-60, 48 h, read-out: GI
Procedure, shortened: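 NCI-60 one-dose primary screen run to the Drug Evaluation Branch protocol. Cells are exposed to a single 10 µM concentration for 48 h continuously, and growth is read by SRB protein assay. Data are reported as percent growth of treated cells, expressed as % growth inhibition.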

SK-OV-3 = test: Cytotoxicity against human SKOV3 cells assessed as growth inhibition at 10 uM after 48 hrs by sulphorhodamine B assay; conditions: SK-OV-3, 48 h, read-out: GI; procedure, shortened: as §1
CCRF-CEM = test: Cytotoxicity against human CCRF-CEM cells assessed as growth inhibition at 10 uM after 48 hrs by sulphorhodamine B assay; conditions: read-out: GI; procedure, shortened: as §1
OVCAR-5 = test: Cytotoxicity against human OVCAR5 cells assessed as growth inhibition at 10 uM after 48 hrs by sulphorhodamine B assay; conditions: OVCAR-5, 48 h, read-out: GI; procedure, shortened: as §1
OVCAR-4 = test: Cytotoxicity against human OVCAR4 cells assessed as growth inhibition at 10 uM after 48 hrs by sulphorhodamine B assay; conditions: OVCAR-4, 48 h, read-out: GI; procedure, shortened: as §1
IGROV-1 = test: Cytotoxicity against human IGROV1 cells assessed as growth inhibition at 10 uM after 48 hrs by sulphorhodamine B assay; conditions: IGROV-1, 48 h, read-out: GI; procedure, shortened: as §1
T47D = test: Cytotoxicity against human T47D cells assessed as growth inhibition at 10 uM after 48 hrs by sulphorhodamine B assay; conditions: read-out: GI; procedure, shortened: as §1
Hs-578T = test: Cytotoxicity against human Hs578T cells assessed as growth inhibition at 10 uM after 48 hrs by sulphorhodamine B assay; conditions: read-out: GI; procedure, shortened: as §1
NCI-H522 = test: Cytotoxicity against human NCI-H522 cells assessed as growth inhibition at 10 uM after 48 hrs by sulphorhodamine B assay; conditions: NCI-H522, 48 h, read-out: GI; procedure, shortened: as §1
HT-29 = test: Cytotoxicity against human HT-29 cells assessed as growth inhibition at 10 uM after 48 hrs by sulphorhodamine B assay; conditions: HT-29, 48 h, read-out: GI; procedure, shortened: as §1
MCF7 = test: Cytotoxicity against human MCF7 cells assessed as growth inhibition at 10 uM after 48 hrs by sulphorhodamine B assay; conditions: MCF7, 48 h, read-out: GI; procedure, shortened: as §1
MDA-MB-435 = test: Cytotoxicity against human MDA-MB-435 cells assessed as growth inhibition at 10 uM after 48 hrs by sulphorhodamine B assay; conditions: MDA-MB-435, 48 h, read-out: GI; procedure, shortened: as §1
HCT-15 = test: Cytotoxicity against human HCT15 cells assessed as growth inhibition at 10 uM after 48 hrs by sulphorhodamine B assay; conditions: HCT-15, 48 h, read-out: GI; procedure, shortened: as §1
MDA-MB-468 = test: Cytotoxicity against human MDA-MB-468 cells assessed as growth inhibition at 10 uM after 48 hrs by sulphorhodamine B assay; conditions: MDA-MB-468, 48 h, read-out: GI; procedure, shortened: as §1
HCT-116 = test: Cytotoxicity against human HCT116 cells assessed as growth inhibition at 10 uM after 48 hrs by sulphorhodamine B assay; conditions: HCT-116, 48 h, read-out: GI; procedure, shortened: as §1

Compound CCSc1nc(N)c2c(-c3ccc(OC)cc3)c3c(nc2n1)C(C)CCC3 (stereo unspecified) has an inhibition of growth at 10 µM (HOP-92) of 26.8%, an inhibition of growth at 10 µM (NCI-H23) of less than 10% and an inhibition of growth at 10 µM [1] of less than 10%. It also gave an inhibition of growth at 10 µM (A549) of 16%, an inhibition of growth at 10 µM (NCI/ADR-RES) of less than 10% and an inhibition of growth at 10 µM (SNB-75) of less than 10%. The inhibition of growth at 10 µM (U-251) was 16%, the inhibition of growth at 10 µM (SNB-19) was 12.5% and the inhibition of growth at 10 µM (SF-295) was less than 10%. For the same compound, the inhibition of growth at 10 µM (DU-145) was 24.5%, the inhibition of growth at 10 µM (SF-268) was less than 10% and the inhibition of growth at 10 µM (PC-3) was 31.4%. For the same compound, the inhibition of growth at 10 µM (UACC-62) was 25%, the inhibition of growth at 10 µM (SK-MEL-2) was less than 10% and the inhibition of growth at 10 µM (SK-MEL-5) was 11.4%. For the same compound, the inhibition of growth at 10 µM (M14) was less than 10%, the inhibition of growth at 10 µM (LOX IMVI) was 10.6% and the inhibition of growth at 10 µM (UO-31) was 10.5%. It also gave an inhibition of growth at 10 µM (CAKI-1) of less than 10%, an inhibition of growth at 10 µM (RXF 393) of 25.9% and an inhibition of growth at 10 µM (ACHN) of 30.8%. For the same compound, the inhibition of growth at 10 µM (SR) was less than 10%, the inhibition of growth at 10 µM (A498) was less than 10% and the inhibition of growth at 10 µM (RPMI-8226) was 25.5%. It also gave an inhibition of growth at 10 µM (MOLT-4) of 29%, an inhibition of growth at 10 µM (K562) of 32.5% and an inhibition of growth at 10 µM (HL-60(TB)) of 34.5%. The inhibition of growth at 10 µM (SK-OV-3) was less than 10%, the inhibition of growth at 10 µM (CCRF-CEM) was 26.4% and the inhibition of growth at 10 µM (OVCAR-5) was less than 10%. It also gave an inhibition of growth at 10 µM (OVCAR-4) of 26.8%, an inhibition of growth at 10 µM (IGROV-1) of less than 10% and an inhibition of growth at 10 µM (T47D) of 41%. The inhibition of growth at 10 µM (Hs-578T) was 36.2%, the inhibition of growth at 10 µM (NCI-H522) was 13.2% and the inhibition of growth at 10 µM (HT-29) was 23.3%. The inhibition of growth at 10 µM (MCF7) was less than 10%, the inhibition of growth at 10 µM (MDA-MB-435) was less than 10% and the inhibition of growth at 10 µM (HCT-15) was 23.8%. The inhibition of growth at 10 µM (MDA-MB-468) was 13.8% and the inhibition of growth at 10 µM (HCT-116) was 20%.
